Assay results as given in ChEMBL document CHEMBL1128705, “[[[(Thienylcarbonyl)alkyl]oxy]phenyl]- and [[[(pyrrylcarbonyl)alkyl]oxy]phenyl]oxazoline derivatives with potent and selective antihuman rhinovirus activity” (J Med Chem, 1995).
Converted amounts (≈) assume the structure as drawn.

Legend:
HeLa [1] = assay: In vitro concentration required to reduce the viability of mock-infected HeLa cells by 50%; format: functional; settings: Homo sapiens
Procedure, shortened: (§1)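 Cytotoxicity run alongside the antiviral assay on mock-infected HeLa-Ohio cells. Compounds are taken from 200× DMSO stocks and serially diluted in maintenance medium. Cells are incubated 72 h at 37 °C and viability is read by MTT. CC50 is the concentration that reduces viability by 50%.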

Human rhinovirus sp. [2] = assay: In vitro concentration required to achieve 50% protection of HeLa cells from HRV-14 induced cytopathic effect; format: functional, organism-based
Procedure, shortened: (§2)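 HeLa-Ohio cells (20 000/well) are seeded in D-MEM with 2% FCS, 30 mM MgCl2 and 15 µg/mL DEAE-dextran, then grown overnight at 37 °C, 5% CO2, to a subconfluent monolayer. Compound dilutions (from 200× DMSO stocks) are added with HRV at 200–2000 PFU/monolayer, dosed to give full CPE in 72 h. Plates are held at 33 °C and viability is read by MTT. EC50 is the concentration giving 50% protection.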

HeLa [3] = assay: In vitro concentration required to achieve 50% protection of HeLa cells from HRV-2 induced cytopathic effect; format: functional, cell-based; settings: Homo sapiens; procedure, shortened: as §2
Human rhinovirus sp. [4] = assay: In vitro concentration which inhibits 80% of serotypes tested; format: functional
Procedure, shortened: (§3)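 CPE-inhibition MTT assay in HeLa-Ohio cells (30 mM MgCl2, 15 µg/mL DEAE-dextran, 2% FCS), infected at 200–2000 PFU/monolayer and incubated at 33 °C. MIC80 is the concentration inhibiting 80% of the serotypes tested.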

HeLa [5] = assay: Compound concentration required to reduce the viability of mock-infected HeLa cells by 50%, was reported.; format: functional; settings: Homo sapiens; procedure, shortened: as §1
Human rhinovirus sp. [6] = assay: Compound concentration which inhibits 80% of serotypes tested, was reported.; format: functional; procedure, shortened: as §3
HeLa [7] = assay: In vitro concentration required to reduce the viability of mock-infected HeLa cells by 50%, was reported.; format: functional; settings: Homo sapiens; procedure, shortened: as §1

Structure (SMILES)	CC50 (HeLa [1])	EC50 (Human rhinovirus sp. [2])	EC50 (HeLa [3])	MIC80 (Human rhinovirus sp. [4])	CC50 (HeLa [5])	MIC80 (Human rhinovirus sp. [6])	CC50 (HeLa [7])
CCOC(=O)c1ccc(OCCCCC(=O)c2ccc(C)o2)cc1	65 µM	2.42 µM	0.91 µM	–	–	–	–
CCOC(=O)c1ccc(OCCCCC(=O)c2ccc(Cl)s2)cc1	273 µM	0.54 µM	0.08 µM	2.18 µM (≈ 0.8 µg/mL)	–	–	–
Cn1cc(C(=O)CCCCOc2ccc(C(=O)O)cc2)cc1C=O	–	> 30.9 µM	> 30.9 µM	–	> 303 µM	> 30.9 µM	–
O=C(CCCCOc1ccc(C2=NCCO2)cc1)c1ccc[nH]1	> 320 µM	8.01 µM	3.2 µM	> 32 µM	–	–	–
Clc1ccc(CCCCCOc2ccc(C3=NCCO3)cc2)s1	71 µM	2.85 µM	2.57 µM	21.4 µM (≈ 7.5 µg/mL)	–	–	–
O=C(CCCCOc1ccc(C2=NCCO2)cc1)c1ccc(Cl)s1	> 271 µM	0.13 µM	0.81 µM	> 27.1 µM	–	–	–
c1ccn(CCCCCOc2ccc(C3=NCCO3)cc2)c1	159 µM	> 31.9 µM	1.43 µM	15.9 µM (≈ 4.75 µg/mL)	–	–	–
Cc1csc(C(=O)CCCCOc2ccc(C(=O)O)cc2)c1	> 314 µM	> 31.4 µM	> 31.4 µM	> 31.4 µM	–	–	–
CCOC(=O)c1ccc(OCCCCC(=O)c2cc(C)[nH]c2C)cc1	204 µM	18.9 µM	1.17 µM	> 29 µM	–	–	–
Cc1ccc(C(=O)CCCCOc2ccc(C(=O)O)cc2)s1	> 314 µM	> 31.4 µM	> 31.4 µM	> 31.4 µM	–	–	–
Cc1ccc(C(=O)CCCCOc2ccc(C3=NCCO3)cc2)s1	146 µM	0.14 µM	1.31 µM	9.04 µM (≈ 3.1 µg/mL)	–	–	–
CCOC(=O)c1ccc(OCCCC(=O)c2ccc(C)s2)cc1	> 301 µM	> 30.1 µM	10.6 µM	> 30.1 µM	–	–	–
Cc1ccc(CCCCCOc2ccc(C3=NCCO3)cc2)s1	> 303 µM	11.5 µM	2.58 µM	> 30.4 µM	–	–	–
Cc1cc(C(=O)CCCCOc2ccc(C3=NCCO3)cc2)c(C)n1C	141 µM	11.3 µM	> 28.2 µM	> 28.2 µM	–	–	–
Cc1ccsc1C(=O)CCCCOc1ccc(C(=O)O)cc1	> 314 µM	> 31.4 µM	> 31.4 µM	> 31.4 µM	–	–	–
Cc1ccc(C(=O)CCCOc2ccc(C3=NCCO3)cc2)s1	–	22.7 µM	15.2 µM	> 30.3 µM	–	–	–
Cc1ccc(C(=O)CCCCOc2ccc(C(=O)NCCO)cc2)o1	> 305 µM	> 30.6 µM	> 30.6 µM	> 30.6 µM	–	–	–

Structure (SMILES)	CC50 (HeLa [1])	EC50 (Human rhinovirus sp. [2])	EC50 (HeLa [3])	MIC80 (Human rhinovirus sp. [4])	CC50 (HeLa [5])	MIC80 (Human rhinovirus sp. [6])	CC50 (HeLa [7])
Cc1csc(C(=O)CCCCOc2ccc(C3=NCCO3)cc2)c1	73 µM	0.87 µM	2.91 µM	14.6 µM (≈ 5.01 µg/mL)	–	–	–
CCOC(=O)c1ccc(OCCCCC(=O)c2cc(C)cs2)cc1	> 289 µM	5.78 µM	2.89 µM	–	–	–	–
Cc1cc(C(=O)CCCCOc2ccc(C3=NCCO3)cc2)c(C)[nH]1	205 µM	> 29.4 µM	> 29.4 µM	> 29.4 µM	–	–	–
CCOC(=O)c1ccc(OCCCCCc2ccc(C)s2)cc1	301 µM	7.16 µM	1.59 µM	14.3 µM (≈ 4.76 µg/mL)	–	–	–
CCOC(=O)c1ccc(OCCCCC(=O)c2cc[nH]c2)cc1	> 317 µM	13.3 µM	11 µM	19.5 µM (≈ 6.14 µg/mL)	–	–	–
CCOC(=O)c1ccc(OCCCCCc2ccc(Cl)s2)cc1	> 284 µM	9.15 µM	1.84 µM	18.3 µM (≈ 6.45 µg/mL)	–	–	–
CCOC(=O)c1ccc(OCCCCC(=O)c2cc(C)n(C)c2C)cc1	56 µM	16.8 µM	2.28 µM	> 28 µM	–	–	–
CCOC(=O)c1ccc(OCCCCC(=O)c2ccc(C)s2)cc1	> 289 µM	0.29 µM	0.06 µM	2.31 µM (≈ 0.8 µg/mL)	–	–	–
c1cc(C2=NCCO2)ccc1OCCCCCN1CCCC1	165 µM	> 33.1 µM	> 33.1 µM	> 33.1 µM	–	–	–
Cn1cccc1C(=O)CCCCOc1ccc(C2=NCCO2)cc1	–	3.68 µM	> 30.7 µM	> 30.7 µM	–	–	> 306 µM
O=C(O)c1ccc(OCCCCC(=O)c2ccc(Cl)s2)cc1	> 295 µM	> 29.5 µM	> 29.5 µM	> 29.5 µM	–	–	–
CCOC(=O)c1ccc(OCCCCC(=O)c2cc(C=O)n(C)c2)cc1	–	1.96 µM	0.67 µM	–	56 µM	8.4 µM (≈ 3 µg/mL)	–
Cc1ccsc1C(=O)CCCCOc1ccc(C2=NCCO2)cc1	291 µM	1.46 µM	29.2 µM	> 29.1 µM	–	–	–
O=C(CCCCOc1ccc(C2=NCCO2)cc1)c1cc[nH]c1	> 320 µM	> 32 µM	> 32 µM	> 32 µM	–	–	–
CCOC(=O)c1ccc(OCCCCC(=O)c2sccc2C)cc1	202 µM	> 28.9 µM	6.94 µM	20.8 µM (≈ 7.21 µg/mL)	–	–	–
Cn1cc(C(=O)CCCCOc2ccc(C3=NCCO3)cc2)cc1C=O	–	> 28.2 µM	> 28.2 µM	–	> 282 µM	> 28.2 µM	–
Cc1cc(CCCCCCCOc2ccc(C3=NCCO3)cc2)on1 [DISOXARIL]	–	1.76 µM	2.35 µM	–	37 µM	3.51 µM (≈ 1.2 µg/mL)	–
